Test [1] can be described thus: reducers of endogenous Her2 protein level, primary screen, SKBR3 breast tumor cells, AlphaScreen, ATP viability (AID 461;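 active means Her2 level under about 52% in both replicate screens, with viability over 70% of control, limit read from the data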;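 on Her2 level: lower value means less Her2 protein in the cells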;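 on viability: percent of carrier control wells set as 100% viability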). The following applies: 18-24 h, measured here: SKBR3 viability, ATP luminescence, at 10 µM. On the technique in general: Alpha assays give light when donor and acceptor beads are brought close together.
Test [2] concerns the target Receptor tyrosine-protein kinase erbB-2 (Homo sapiens) (UniProt P04626). The description is as above. Particulars: 18-24 h, at 10 µM, stronger effect = lower value.
A short description of test [3]: SK-BR-3 cell growth inhibitors, pilot screen, 24 h, human (AID 572;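 active means viability at or below 10% of carrier control in both of two separate runs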;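 further: compound exposure lasted between 18 and 24 h rather than exactly 24 h; 100% = carrier-treated control wells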). Particulars: SK-BR-3 viability, CellTiter-Glo luminescence, at 10 µM, stronger effect = lower value.
Test [4] is described as follows: HUVEC growth inhibition – cell-based, human, primary screen (AID 575;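 active means viability at or below 30% in both replicate assays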;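 further: 100% = median of untreated cell wells with 0.1% DMSO on each plate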). Particulars: HUVEC proliferation, CellTiter-Glo luminescence, 72 h; at 10 µM; stronger effect = lower value. The procedure, abridged:
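Test system: primary human umbilical vein endothelial cells; medium: endothelial basal medium with 2% FBS plus growth supplements; dosing: 10 µM compound only; times: 72 h treatment at 37 °C; signal: CTG luminescence; read-out: % viability relative to median vehicle-well signal on each plate; control set: vehicle and MePR control wells; plate: 384-well, collagen-coated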

Test [5] can be described thus: growth inhibitors of H69AR lung tumor, primary screen, human, duplicate replicates (AID 580;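 active means viability at or under a set limit in both replicates, limit being median viability minus 3 SD, cut at about 48% in these data, passing the limit was not always enough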;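 further: 100% = mean luminescence of untreated wells and 0% = no signal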). The following applies: H69AR lung tumor cells viability, ATP luminescence, 72 h; at 10 µM; stronger effect = lower value.
A short description of test [6]: reversal of MRP1-mediated doxorubicin resistance, pilot screen, H69AR cells, doxorubicin co-treatment (AID 601). The following applies: CellTiter-Glo, 72 h, at 10 µM; for differential viability (reversal): stronger effect = higher value.
Test [7] in a line: 384-well plate pilot, post-Golgi transport modulator project, inhibition of yeast transport mutant growth (AID 636; in the data active means inhibition above about 31%). The following applies: absorbance 615 nm, about 18 h, stronger effect = higher value.
Test [8] can be described thus: growth suppression of yeast trafficking mutant, preliminary HTS, modulators of trafficking downstream of Golgi apparatus project, 1536-format plate, OD 615 nm (AID 637; in the data active means inhibition above about 30%). Particulars: yeast transport mutant growth, absorbance 615 nm, 18 h; stronger effect = higher value.
The mark [9] stands for this setting: H69AR cells + 2 uM doxorubicin, measured here: viability with 2 uM doxorubicin, stronger effect = lower value.
The mark [10] stands for this setting: H69AR cells, compound alone cytotoxicity.

The structures appear in SMILES notation. The source made the active and inactive calls.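 How the source made its calls, unless noted: active means viability loss from added drug above about 55%, and viability with drug at most 40%, in both replicates (limit read from the data, passing the limit was not always enough); inconclusive means both conditions met in only one replicate; inactive means neither replicate meets both conditions.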

Sequence of Receptor tyrosine-protein kinase erbB-2 (Homo sapiens) (P04626 whole entry, looked up): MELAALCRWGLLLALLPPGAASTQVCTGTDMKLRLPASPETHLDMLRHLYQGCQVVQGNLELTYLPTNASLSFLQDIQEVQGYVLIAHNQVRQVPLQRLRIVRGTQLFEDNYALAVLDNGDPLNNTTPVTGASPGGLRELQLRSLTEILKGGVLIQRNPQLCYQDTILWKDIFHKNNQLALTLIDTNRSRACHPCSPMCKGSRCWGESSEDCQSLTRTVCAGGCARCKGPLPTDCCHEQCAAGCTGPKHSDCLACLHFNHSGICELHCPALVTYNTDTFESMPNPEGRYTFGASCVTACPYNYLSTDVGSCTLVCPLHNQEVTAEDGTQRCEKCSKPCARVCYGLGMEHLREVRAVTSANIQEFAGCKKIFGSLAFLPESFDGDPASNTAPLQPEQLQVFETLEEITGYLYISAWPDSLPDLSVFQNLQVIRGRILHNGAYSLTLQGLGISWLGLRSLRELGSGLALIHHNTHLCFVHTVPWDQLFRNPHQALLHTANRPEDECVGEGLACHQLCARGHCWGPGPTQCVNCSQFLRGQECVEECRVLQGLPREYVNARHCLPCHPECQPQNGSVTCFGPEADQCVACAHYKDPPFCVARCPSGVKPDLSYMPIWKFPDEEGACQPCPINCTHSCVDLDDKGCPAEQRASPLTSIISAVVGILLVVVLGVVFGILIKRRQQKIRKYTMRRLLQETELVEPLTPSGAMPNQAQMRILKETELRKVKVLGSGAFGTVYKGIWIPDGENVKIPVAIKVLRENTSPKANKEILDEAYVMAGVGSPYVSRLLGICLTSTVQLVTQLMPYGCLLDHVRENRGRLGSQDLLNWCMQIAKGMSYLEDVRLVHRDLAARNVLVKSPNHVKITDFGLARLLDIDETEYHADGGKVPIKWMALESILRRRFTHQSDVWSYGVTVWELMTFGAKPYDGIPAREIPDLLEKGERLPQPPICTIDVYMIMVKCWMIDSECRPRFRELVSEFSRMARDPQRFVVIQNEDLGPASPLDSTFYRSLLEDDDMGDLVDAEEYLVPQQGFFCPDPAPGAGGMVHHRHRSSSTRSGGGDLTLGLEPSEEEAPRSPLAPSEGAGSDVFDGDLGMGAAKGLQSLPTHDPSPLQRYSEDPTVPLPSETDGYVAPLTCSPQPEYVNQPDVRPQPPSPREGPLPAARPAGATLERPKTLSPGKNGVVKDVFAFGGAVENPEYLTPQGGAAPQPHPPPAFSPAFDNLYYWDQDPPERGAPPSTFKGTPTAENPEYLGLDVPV

As to `N=c1c(C(=O)NCc2ccc3c(c2)OCO3)cc2c(=O)n3ccccc3nc2n1Cc1cccnc1`, the viability in test [1] is 73.5%; in test [3], 73.5% (inactive); in test [4], 87% (inactive); in test [5], 78.8% (inactive); in test [6] (setting [9]) it was 79.3%; in test [6] (setting [10]), 78.8%. Also, the Her2 level in test [2] is 68% (inactive). Besides, in test [6] (H69AR cells + 2 uM doxorubicin), the differential viability (reversal) is -0.53% (inactive). The inhibition in test [7] is -2.47% (inactive); in test [8], -2.3% (inactive).
As for `CCCOC(=O)C1[C@H]2C(=O)N(CCCOC)C[C@]23C=C[C@H]1O3` (stereo not given in full), the viability in test [1] was 92.5%; in test [3], 92.5% (inactive); in test [4] it was 98.5% (inactive); in test [5], 98.3% (inactive); in test [6] (setting [9]) it was 100%; in test [6] (setting [10]) it was 98.3%. The Her2 level in test [2] is 85% (inactive). Also, the differential viability (reversal) in test [6] (H69AR cells + 2 uM doxorubicin) was -1.98% (inactive). The results for the inhibition in test [7] and in test [8] were -5.06% (inactive) and -3.17% (inactive), respectively.
`COC(=O)c1sc(S(=O)(=O)Nc2ccc3cn[nH]c3c2)c(C(=O)OC)c1C`: the viability in test [1] is 97%; in test [3] it was 97% (inactive); in test [4], 77.6% (inactive); in test [5], 78.2% (inactive); in test [6] (setting [9]) it was 90.6%; in test [6] (setting [10]), 78.2%. The Her2 level in test [2] was 93.5% (inactive). For the same compound, the differential viability (reversal) in test [6] (H69AR cells + 2 uM doxorubicin) was -12.4% (inactive). The inhibition in test [7] was -2.5% (inactive); in test [8], -6.55% (inactive).
On to `CCOCC(=O)Nc1sc2c(c1C(=O)OCC)CCCC2`, for which the viability was 89% in test [1]; 89% (inactive) in test [3]; 54% (inactive) in test [4]; 90.5% (inactive) in test [5]; 95.3% in test [6] (setting [9]); 90.5% in test [6] (setting [10]). In addition, in test [2], the Her2 level is 89.5% (inactive). In test [6] (H69AR cells + 2 uM doxorubicin), the differential viability (reversal) was -4.83% (inactive). Besides, the inhibition was 0.13% (inactive) in test [7] and 1.64% (inactive) in test [8].
`CCC(C(=O)OCC(=O)Nc1c(C)n(C)n(-c2ccccc2)c1=O)c1ccccc1` (stereo not given): the viability in test [1] is 109%; in test [3], 109% (inactive); in test [4], 117% (inactive); in test [5], 87.7% (inactive); in test [6] (setting [9]), 81.1%; in test [6] (setting [10]) it was 87.7%. In test [2], the Her2 level was 83% (inactive). The differential viability (reversal) in test [6] (H69AR cells + 2 uM doxorubicin) was 6.61% (inactive). Further, the inhibition in test [7] was -4.66% (inactive); in test [8], -4.76% (inactive).
Take `CCC(=O)Nc1ccc(Cl)c(NC(=O)C(C)C)c1`: the viability was 97% in test [1]; 97% (inactive) in test [3]; 87.9% (inactive) in test [4]; 111% (inactive) in test [5]; 103% in test [6] (setting [9]); 111% in test [6] (setting [10]). Moreover, the Her2 level in test [2] is 80% (inactive). Further, in test [6] (H69AR cells + 2 uM doxorubicin), the differential viability (reversal) is 7.54% (inactive). Also, the inhibition in test [7] was -7.97% (inactive); in test [8] it was 6.07% (inactive).
For the compound `COC(=O)c1ccccc1NC(=O)CSc1nc2c(c(=O)n(C)c(=O)n2C)n1C`, the viability was 86% in test [1]; 86% (inactive) in test [3]; 101% (inactive) in test [4]; 97% (inactive) in test [5]; 93.5% in test [6] (setting [9]); 97% in test [6] (setting [10]). In addition, in test [2], the Her2 level is 124% (inactive). Moreover, the differential viability (reversal) in test [6] (H69AR cells + 2 uM doxorubicin) was 3.48% (inactive). Moreover, the inhibition in test [7] was 5.26% (inactive); in test [8], 26.5% (inactive).
Regarding `Cc1cccn2c(=O)c3cc(C#N)c(=O)n(CCCN4CCOCC4)c3nc12`, the viability was 88.5% in test [1]; 88.5% (inactive) in test [3]; 99.8% (inactive) in test [4]; 102% (inactive) in test [5]; 82.2% in test [6] (setting [9]); 102% in test [6] (setting [10]). For the same compound, the Her2 level in test [2] was 85% (inactive). Further, the differential viability (reversal) in test [6] (H69AR cells + 2 uM doxorubicin) is 20% (inactive). The inhibition in test [7] is -3.51% (inactive); in test [8], 1.83% (inactive).
Consider `COC(=O)c1cc(NS(=O)(=O)c2ccc3c(c2)CCC(=O)N3)cc(C(=O)OC)c1`, for which the viability is 112% in test [1]; 112% (inactive) in test [3]; 94.2% (inactive) in test [4]; 96.5% (inactive) in test [5]; 95% in test [6] (setting [9]); 96.5% in test [6] (setting [10]). In addition, the Her2 level in test [2] is 86% (inactive). For the same compound, the differential viability (reversal) in test [6] (H69AR cells + 2 uM doxorubicin) is 1.56% (inactive). Also, the results for the inhibition in test [7] and in test [8] were 0% (inactive) and -2.86% (inactive), respectively.
In the case of `COc1ccc(CCn2c(-c3ccco3)nc3nc4ccccc4nc32)cc1`, the viability is 108% in test [1]; 108% (inactive) in test [3]; 62.8% (inactive) in test [4]; 25.6% (active) in test [5]; 55.4% in test [6] (setting [9]); 25.6% in test [6] (setting [10]). For the same compound, the Her2 level in test [2] was 110% (inactive). Besides, the differential viability (reversal) in test [6] (H69AR cells + 2 uM doxorubicin) was -29.9% (inactive). Further, the inhibition is -1.62% (inactive) in test [7] and 1.31% (inactive) in test [8].
For `COC(=O)C(CC(C)C)NC(=O)CSc1nc(-c2ccccc2)c(C#N)c(=O)[nH]1` (stereo not given), the viability in test [1] was 110%; in test [3], 110% (inactive); in test [4], 107% (inactive); in test [5], 108% (inactive); in test [6] (setting [9]), 100%; in test [6] (setting [10]), 108%. The Her2 level in test [2] is 90% (inactive). Also, in test [6] (H69AR cells + 2 uM doxorubicin), the differential viability (reversal) was 7.26% (inactive). In addition, the figures for the inhibition in test [7] and in test [8] were -3.12% (inactive) and 4.1% (inactive), respectively.
With `Cc1cccc(-c2cc3nc(C)cc(NCCCN(C)C)n3n2)c1`, the viability in test [1] is 91.5%; in test [3], 91.5% (inactive); in test [4], 57.5% (inactive); in test [5] it was 82.8% (inactive); in test [6] (setting [9]) it was 75.8%; in test [6] (setting [10]) it was 82.8%. Besides, the Her2 level in test [2] was 87.5% (inactive). For the same compound, the differential viability (reversal) in test [6] (H69AR cells + 2 uM doxorubicin) was 6.94% (inactive). The figures for the inhibition in test [7] and in test [8] were -6.93% (inactive) and 1.97% (inactive), respectively.
With `O=c1c2ccccc2nnn1CSc1nc2cc(Cl)ccc2c(=O)n1Cc1ccco1`, the viability was 102% in test [1]; 102% (inactive) in test [3]; 81.5% (inactive) in test [4]; 86.4% (inactive) in test [5]; 81.7% in test [6] (setting [9]); 86.4% in test [6] (setting [10]). Also, in test [2], the Her2 level was 104% (inactive). Besides, in test [6] (H69AR cells + 2 uM doxorubicin), the differential viability (reversal) is 4.62% (inactive). The inhibition is -0.53% (inactive) in test [7] and -4.03% (inactive) in test [8].
As for `COc1ccc(OCCOC(=O)c2cccs2)cc1`, the viability in test [1] is 97.5%; in test [3] it was 97.5% (inactive); in test [4] it was 111% (inactive); in test [5], 109% (inactive); in test [6] (setting [9]) it was 89.5%; in test [6] (setting [10]) it was 109%. The Her2 level in test [2] was 92% (inactive). Besides, the differential viability (reversal) in test [6] (H69AR cells + 2 uM doxorubicin) was 19% (inactive). In addition, the inhibition is -6.22% (inactive) in test [7] and 5.24% (inactive) in test [8].
On to `CC(=O)Nc1ccc(Oc2cc(C#N)c(C#N)cc2N2CCCCCC2)cc1`, for which the viability in test [1] was 108%; in test [3], 108% (inactive); in test [4], 73.5% (inactive); in test [5], 89.6% (inactive); in test [6] (setting [9]), 67.8%; in test [6] (setting [10]), 89.6%. Also, the Her2 level in test [2] is 76% (inactive). Besides, the differential viability (reversal) in test [6] (H69AR cells + 2 uM doxorubicin) is 21.8% (inactive). Moreover, the inhibition in test [7] is -3.03% (inactive); in test [8], 0.95% (inactive).
`COc1ccc(Cc2nc(-c3ccc(NC(=O)c4cccnc4)cc3)no2)cc1`: the viability was 109% in test [1]; 109% (inactive) in test [3]; 123% (inactive) in test [4]; 17.7% (active) in test [5]; 17.7% in test [6] (setting [9]); 17.7% in test [6] (setting [10]). In addition, the Her2 level in test [2] was 84.5% (inactive). Besides, the differential viability (reversal) in test [6] (H69AR cells + 2 uM doxorubicin) was -0.01% (inactive). Further, the inhibition in test [7] is -7.7% (inactive); in test [8], 7.94% (inactive).

For orientation: viability means a read-out of living cells in per cent, often relative to untreated cells. By inhibition is commonly meant the change of the read-out against control, counted positive when it falls.
